Results reported in PubChem BioAssay.
Activity calls are given as the source filed them.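 The calls were made as follows, unless noted: active = viability at or below 10% of carrier control in both of two separate runs; inconclusive = viability at or below 10% in only one of the two runs; inactive = the rest.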

How the values were obtained:
[1] = Her2 expression decrease, cell viability multiplex – SKBR3 breast tumor cells, AlphaScreen, ATP viability, primary screen (AID 461;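 active = Her2 level under about 52% in both replicate screens, with viability over 70% of control, limit read from the data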;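 as to Her2 level: lower value means less Her2 protein in the cells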;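 as to viability: percent of carrier control wells set as 100% viability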); details: SKBR3 Her2 protein level, 18-24 h, measured here: SKBR3 viability, ATP luminescence, at 10 µM
[2] = target: Receptor tyrosine-protein kinase erbB-2 (Homo sapiens) (UniProt P04626); experiment: as above; details: 18-24 h, at 10 µM, stronger effect = lower value
[3] = reduced viability of SK-BR-3 breast cancer cells – cell-based, 24 h, human, pilot screen (AID 572); details: SK-BR-3 viability, CellTiter-Glo luminescence, at 10 µM, stronger effect = lower value;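 also: compound exposure lasted between 18 and 24 h rather than exactly 24 h; 100% = carrier-treated control wells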
[4] = HUVEC growth inhibition – cell-based, human, primary screen (AID 575;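 active = viability at or below 30% in both replicate assays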;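 also: 100% = median of untreated cell wells with 0.1% DMSO on each plate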); details: HUVEC proliferation, CellTiter-Glo luminescence, 72 h; at 10 µM; stronger effect = lower value
In short: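 Material: primary human umbilical vein endothelial cells / Schedule: 72 h exposure, 37 °C, 5% CO2, 30 min RT equilibration / Signal: ATP-based CellTiter-Glo luminescent read / Read-out basis: percent of median DMSO-control luminescence / Control set: 32 DMSO-only cell-control wells (high), 32 MePR drug-control wells (low) per plate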

[5] = H69AR cell proliferation blockers – human, duplicate replicates, primary screen (AID 580;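 active = viability at or under a set limit in both replicates, limit being median viability minus 3 SD, cut at about 48% in these data, passing the limit was not always enough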;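 also: 100% = mean luminescence of untreated wells and 0% = no signal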); details: H69AR lung tumor cells viability, ATP luminescence, 72 h; at 10 µM; stronger effect = lower value
[6] = MRP1 drug-resistance reversers in H69AR cells – cell-based, doxorubicin co-treatment, pilot screen (AID 601;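 active = viability loss from added drug above about 55%, and viability with drug at most 40%, in both replicates, limit read from the data, passing the limit was not always enough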); details: CellTiter-Glo, 72 h, at 10 µM; for differential viability (reversal): stronger effect = higher value
[7] = yeast transport mutant growth inhibition pilot in 384-well plates, post-Golgi transport modulator project (AID 636; in the data active = inhibition above about 31%); details: absorbance 615 nm, about 18 h, stronger effect = higher value
[8] = growth suppression of yeast trafficking mutant, preliminary HTS, modulators of trafficking downstream of Golgi apparatus project, 1536-format plate, OD 615 nm (AID 637; in the data active = inhibition above about 30%); details: yeast transport mutant growth, absorbance 615 nm, 18 h; stronger effect = higher value
[9] = H69AR cells + 2 uM doxorubicin, measured here: viability with 2 uM doxorubicin, stronger effect = lower value
[10] = H69AR cells, compound alone cytotoxicity

Chain of Receptor tyrosine-protein kinase erbB-2 (Homo sapiens) (P04626 whole entry, looked up): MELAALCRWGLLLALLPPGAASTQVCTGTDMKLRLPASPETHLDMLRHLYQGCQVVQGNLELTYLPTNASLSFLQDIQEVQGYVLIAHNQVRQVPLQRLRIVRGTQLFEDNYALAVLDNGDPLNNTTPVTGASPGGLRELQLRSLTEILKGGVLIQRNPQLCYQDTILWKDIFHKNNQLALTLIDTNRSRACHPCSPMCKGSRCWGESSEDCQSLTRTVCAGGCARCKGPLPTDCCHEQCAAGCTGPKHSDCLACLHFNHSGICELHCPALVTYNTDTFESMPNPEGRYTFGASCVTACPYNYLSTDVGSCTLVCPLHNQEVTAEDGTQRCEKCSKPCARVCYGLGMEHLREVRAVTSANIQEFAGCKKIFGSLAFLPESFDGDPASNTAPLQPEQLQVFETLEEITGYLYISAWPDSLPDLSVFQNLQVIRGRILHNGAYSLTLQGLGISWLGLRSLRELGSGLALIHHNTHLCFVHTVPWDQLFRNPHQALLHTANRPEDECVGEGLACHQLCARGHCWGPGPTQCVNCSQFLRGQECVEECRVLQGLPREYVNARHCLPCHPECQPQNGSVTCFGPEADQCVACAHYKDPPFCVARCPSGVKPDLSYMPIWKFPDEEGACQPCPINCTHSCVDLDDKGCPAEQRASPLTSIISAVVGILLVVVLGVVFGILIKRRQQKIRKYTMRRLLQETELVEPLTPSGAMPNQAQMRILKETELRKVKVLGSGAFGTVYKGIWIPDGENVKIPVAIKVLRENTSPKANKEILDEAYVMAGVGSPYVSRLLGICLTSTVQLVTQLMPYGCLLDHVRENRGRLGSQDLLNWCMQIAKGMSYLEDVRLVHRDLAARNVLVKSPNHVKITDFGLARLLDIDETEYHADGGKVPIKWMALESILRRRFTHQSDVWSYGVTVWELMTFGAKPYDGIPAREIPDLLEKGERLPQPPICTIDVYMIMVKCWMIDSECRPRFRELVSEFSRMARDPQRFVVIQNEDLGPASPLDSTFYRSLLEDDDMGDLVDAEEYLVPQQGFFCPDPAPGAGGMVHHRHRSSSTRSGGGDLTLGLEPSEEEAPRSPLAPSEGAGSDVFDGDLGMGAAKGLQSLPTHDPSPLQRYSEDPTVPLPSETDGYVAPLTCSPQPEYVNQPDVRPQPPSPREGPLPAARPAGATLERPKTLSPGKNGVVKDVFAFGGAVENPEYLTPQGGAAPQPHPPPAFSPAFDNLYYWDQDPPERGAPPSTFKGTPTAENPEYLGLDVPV

| SMILES | viability [1] [%] | Her2 level [2] | viability [3] | viability [4] | viability [5] | differential viability (reversal) ([6]; H69AR cells + 2 uM doxorubicin) | viability [6, 9] [%] | viability [6, 10] [%] | inhibition [7] | inhibition [8] |
| --- | --- | --- | --- | --- | --- | --- | --- | --- | --- | --- |
| Cn1cnc2c(N3CCCCC3)nccc21 | 116 | 104% (inactive) | 116% (inactive) | 87.3% (inactive) | 90.5% (inactive) | -5.21% (inactive) | 95.7 | 90.5 | -4.16% (inactive) | -1.64% (inactive) |
| O=C(NCc1cccs1)C1CCCN(c2ncccn2)C1 (stereo not given) | 104 | 89.5% (inactive) | 104% (inactive) | 105% (inactive) | 94.8% (inactive) | 8.86% (inactive) | 85.9 | 94.8 | -2.4% (inactive) | -1.94% (inactive) |
| COc1ccc(CC(NC(C)=O)C(=O)N2CCN(C(=O)N(C(C)C)C(C)C)CC2)cc1 (stereo not given) | 90.5 | 110% (inactive) | 90.5% (inactive) | 94.5% (inactive) | 94.2% (inactive) | 5.88% (inactive) | 88.3 | 94.2 | -5.13% (inactive) | -12.8% (inactive) |
| O=C(CSc1nnc(-c2ccco2)c(-c2ccco2)n1)Nc1ccccc1 | 102 | 64% (inactive) | 102% (inactive) | 89.2% (inactive) | 77.6% (inactive) | -12.2% (inactive) | 89.8 | 77.6 | 2.63% (inactive) | 9.03% (inactive) |
| COCCN1C(=O)C(=O)/C(=C(/O)c2cccc(OC)c2)C1c1ccncc1 (stereo not given) | 99 | 104% (inactive) | 99% (inactive) | 101% (inactive) | 93% (inactive) | -3.51% (inactive) | 96.5 | 93 | -0.26% (inactive) | 3.64% (inactive) |
| CC(=O)c1cc(-c2ccc(F)cc2)n(CCC(=O)Nc2cc(C)[nH]n2)c1C | 105 | 82.5% (inactive) | 105% (inactive) | 102% (inactive) | 104% (inactive) | 18.3% (inactive) | 85.5 | 104 | -6.62% (inactive) | 2.46% (inactive) |
| COC(=O)c1ccccc1S(=O)(=O)N(CCCO)Cc1cc2c(C)ccc(C)c2[nH]c1=O | 84.5 | 106% (inactive) | 84.5% (inactive) | 75.3% (inactive) | 79.3% (inactive) | -2.33% (inactive) | 81.6 | 79.3 | -4.73% (inactive) | -5.25% (inactive) |
| COc1ccccc1CNC(=O)CCNC(=O)Cn1ccc2ccccc2c1=O | 93 | 92% (inactive) | 93% (inactive) | 98.3% (inactive) | 100% (inactive) | 12.8% (inactive) | 87.4 | 100 | -0.13% (inactive) | 4.59% (inactive) |
| CCN(CC)CCN1C(=O)C(O)=C(C(=O)c2ccco2)C1c1ccccn1 (stereo not given) | 109 | 93% (inactive) | 109% (inactive) | 88.9% (inactive) | 97.7% (inactive) | 1.63% (inactive) | 96 | 97.7 | -3.82% (inactive) | 5.08% (inactive) |
| COC(=O)c1c(NC(=O)c2ccc(S(=O)(=O)N3CCOCC3)cc2)sc2c1CCN(C)C2 | 96 | 106% (inactive) | 96% (inactive) | 94.8% (inactive) | 90% (inactive) | -5.3% (inactive) | 95.3 | 90 | -5.26% (inactive) | -7.46% (inactive) |
| Cc1cc(C)n(CCCNC(=O)c2ccc3c(c2)NC(=O)CS3)n1 | 104 | 80.5% (inactive) | 104% (inactive) | 91.8% (inactive) | 89.7% (inactive) | 3.36% (inactive) | 86.3 | 89.7 | -5.6% (inactive) | -1.48% (inactive) |
| CC1=Nn2c(nnc2-c2cc(-c3ccccc3)n[nH]2)SC1 | 97.5 | 78% (inactive) | 97.5% (inactive) | 94.3% (inactive) | 91.4% (inactive) | 7.02% (inactive) | 84.4 | 91.4 | -3.47% (inactive) | 7.05% (inactive) |
| CNC(=O)CC(C(=O)O)c1ccc(OC(C)C)cc1 (stereo not given) | 105 | 85.5% (inactive) | 105% (inactive) | 92.3% (inactive) | 90% (inactive) | 4.31% (inactive) | 85.7 | 90 | -5.07% (inactive) | 1.75% (inactive) |
| Cc1cc(C)cc(NC(=O)N2CCC(c3nc4ccccc4o3)CC2)c1 | 90.5 | 99% (inactive) | 90.5% (inactive) | 88.9% (inactive) | 94.9% (inactive) | 1.69% (inactive) | 93.2 | 94.9 | -4.8% (inactive) | 1.8% (inactive) |
| COC(=O)c1cc2ccsc2n1CC(=O)Nc1cc(C)cc(C)c1 | 96.5 | 124% (inactive) | 96.5% (inactive) | 64% (inactive) | 84.8% (inactive) | -0.08% (inactive) | 84.8 | 84.8 | 1.92% (inactive) | 14.3% (inactive) |
| COCCSc1ccccc1C(=O)Nc1cc(C)on1 | 91 | 90% (inactive) | 91% (inactive) | 95.4% (inactive) | 94.5% (inactive) | 4.69% (inactive) | 89.8 | 94.5 | 0.39% (inactive) | -2.74% (inactive) |
| CCN(CCNC(=O)C1CCN(S(C)(=O)=O)CC1)c1ccccc1 | 91 | 104% (inactive) | 91% (inactive) | 93.3% (inactive) | 88.2% (inactive) | 5.42% (inactive) | 82.8 | 88.2 | -1.67% (inactive) | -1% (inactive) |
| CCCS(=O)(=O)N1CCN(Cc2ccc(OCc3ccccc3)c(OC)c2)CC1 | 84.5 | 114% (inactive) | 84.5% (inactive) | 105% (inactive) | 87.8% (inactive) | -5.26% (inactive) | 93.1 | 87.8 | 4.19% (inactive) | 30.2% (active) |
| COC(=O)c1ccc(NC(=O)Cn2nnc3ccccc32)cc1 | 94 | 82.5% (inactive) | 94% (inactive) | 109% (inactive) | 108% (inactive) | 17.7% (inactive) | 90 | 108 | 0.13% (inactive) | 0% (inactive) |
| COc1ccc(-n2c(Cc3cccn3C)nnc2SCC(=O)NCC2CCCO2)cc1 (stereo not given) | 100 | 107% (inactive) | 100% (inactive) | 93.9% (inactive) | 100% (inactive) | 7.7% (inactive) | 92.3 | 100 | -0.9% (inactive) | 3% (inactive) |
| COc1ccc2c(c1)C(C)=CC(C)(C)N2C(=O)CSc1nnc(-c2ccc(C)cc2)o1 | 98.5 | 99% (inactive) | 98.5% (inactive) | 53.2% (inactive) | 93.9% (inactive) | 2.13% (inactive) | 91.8 | 93.9 | 31% (active) | -1% (inactive) |
| COc1ccccc1-c1nnc(SCc2ccccn2)n1C | 94 | 107% (inactive) | 94% (inactive) | 113% (inactive) | 80.6% (inactive) | -10.8% (inactive) | 91.4 | 80.6 | 7.53% (inactive) | 9.37% (inactive) |
| CCc1cc2c(=O)n(C(C)C(=O)OC3CCCCC3)cnc2s1 (stereo not given) | 102 | 117% (inactive) | 102% (inactive) | 90.1% (inactive) | 81.6% (inactive) | -4.32% (inactive) | 85.9 | 81.6 | -6.62% (inactive) | -5.83% (inactive) |
| CCn1c(=O)c(C(=O)Nc2cccnc2)c(O)c2ccccc21 | 103 | 84.5% (inactive) | 103% (inactive) | 113% (inactive) | 67.7% (inactive) | -24.2% (inactive) | 91.9 | 67.7 | -0.93% (inactive) | 100% (active) |
| CCC(C)NC(=O)C1CCCN(S(=O)(=O)c2ccc(-n3cnnn3)cc2)C1 (stereo not given) | 109 | 104% (inactive) | 109% (inactive) | 104% (inactive) | 103% (inactive) | 14.5% (inactive) | 88.6 | 103 | -2.97% (inactive) | -10% (inactive) |
| O=C(CSc1nnc2ncccn12)N1CCCCCC1 | 102 | 85% (inactive) | 102% (inactive) | 103% (inactive) | 107% (inactive) | 15.6% (inactive) | 91.3 | 107 | -3.84% (inactive) | -7.3% (inactive) |
| COC(=O)c1ccccc1NC(=O)c1ccc(COc2ccccc2)o1 | 71.5 | 106% (inactive) | 71.5% (inactive) | 94.6% (inactive) | 98.3% (inactive) | 0.68% (inactive) | 97.6 | 98.3 | -6.13% (inactive) | -4.1% (inactive) |
| O=C(O)C1CC(=O)N(c2ccc(OCc3ccccc3Cl)cc2)C1 (stereo not given) | 83 | 92.5% (inactive) | 83% (inactive) | 95.9% (inactive) | 90% (inactive) | 8.43% (inactive) | 81.6 | 90 | 0% (inactive) | 17.8% (inactive) |
